The source made the active and inactive calls. The calls are words filed in the database; no cut-off is given here.
How the values were obtained:
LNCaP = assay: Cytotoxicity against human LNCAP cells after 24 hrs by MTT assay; format: functional, cell-based
[1] = target: T1, Androgen receptor (Homo sapiens) (UniProt P10275); assay: Antagonist activity at AR (unknown origin) expressed in African green monkey COS7 cells at 7.5 uM after 24 hrs by dual luciferase reporter gene assay; format: cell-based
T1 sequence (whole entry): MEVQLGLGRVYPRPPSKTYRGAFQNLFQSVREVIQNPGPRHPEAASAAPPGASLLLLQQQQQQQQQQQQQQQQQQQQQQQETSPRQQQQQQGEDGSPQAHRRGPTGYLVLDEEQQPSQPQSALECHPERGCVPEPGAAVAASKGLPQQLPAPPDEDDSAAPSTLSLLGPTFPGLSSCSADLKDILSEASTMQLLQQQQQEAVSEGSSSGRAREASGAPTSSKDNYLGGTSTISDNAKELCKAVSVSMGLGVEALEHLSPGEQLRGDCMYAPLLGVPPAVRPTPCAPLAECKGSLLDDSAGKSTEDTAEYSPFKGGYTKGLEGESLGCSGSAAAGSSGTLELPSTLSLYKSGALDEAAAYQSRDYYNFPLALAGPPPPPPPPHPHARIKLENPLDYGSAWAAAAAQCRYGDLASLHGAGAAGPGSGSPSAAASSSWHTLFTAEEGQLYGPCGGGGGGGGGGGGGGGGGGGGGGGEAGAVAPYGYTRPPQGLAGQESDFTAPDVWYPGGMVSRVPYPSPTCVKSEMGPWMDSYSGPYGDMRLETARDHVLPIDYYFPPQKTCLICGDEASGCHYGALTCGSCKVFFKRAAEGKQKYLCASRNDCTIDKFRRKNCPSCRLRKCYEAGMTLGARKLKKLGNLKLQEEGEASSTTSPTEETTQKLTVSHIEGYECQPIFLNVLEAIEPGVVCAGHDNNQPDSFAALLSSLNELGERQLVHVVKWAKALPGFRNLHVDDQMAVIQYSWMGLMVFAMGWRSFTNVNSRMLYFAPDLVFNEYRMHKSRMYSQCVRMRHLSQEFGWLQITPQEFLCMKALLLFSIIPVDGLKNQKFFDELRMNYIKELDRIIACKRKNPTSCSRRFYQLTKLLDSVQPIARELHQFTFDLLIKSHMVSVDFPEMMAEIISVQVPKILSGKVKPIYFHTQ
Procedure, shortened: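 Cos7 cells (AR-negative) transiently transfected for 8 h with pARE-E1B-LUC reporter plus pCR3.1.AR expression vector. Then in complete medium, treated with compound at 7.5 μM for 24 h; bicalutamide 3 μM as positive control. Luciferase normalized to pRL-SV40 internal control, expressed as RLU relative to control = 100%.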

Rattus norvegicus [2] = assay: Toxicity in citral-induced prostatic hyperplasia Sprague-Dawley rat model assessed as effect on testis weight at 10 mg/kg, po administered once daily coadministered with citral for 21 days measured 24 hrs last post dose; format: organism-based; settings: in vivo
Rattus norvegicus [3] = assay: Toxicity in citral-induced prostatic hyperplasia Sprague-Dawley rat model assessed as effect on epididymis weight at 10 mg/kg, po administered once daily coadministered with citral for 21 days measured 24 hrs last post dose; format: organism-based; settings: in vivo
Mus musculus = assay: Toxicity in Swiss albino mouse assessed as effect on locomotor activity at 20 mg/kg, po measured at 5 mins interval for 90 mins by open field test; format: organism-based; settings: in vivo
Procedure, shortened: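 Male Swiss albino mice in an activity chamber, infrared beam-break counting over 24 intervals of 5 min (120 min). Oral dosing after the 6th interval; six animals per group.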

[4] = Clearance in Sprague-Dawley rat serum at 10 mg/kg, iv administered as single dose by LC-MS/MS analysis; format: ADME, organism-based
Procedure, shortened: (§1)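 Male Sprague Dawley rats (250 ± 25 g), fasted overnight (12-16 h), n = 3 per time point; single 10 mg/kg dose orally by feeding needle, or iv from DMSO solution. Serum, prostate and hypothalamus collected up to 48 h post oral dose; hypothalamus from three rats pooled. LC-MS/MS (MRM, phenacetin internal standard), linear 5-400 ng/mL; noncompartmental and compartmental analysis.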

[5] = Cmax in Sprague-Dawley rat serum at 10 mg/kg, po administered as single dose by LC-MS/MS analysis; format: ADME, organism-based; design: dose 10 mg/kg, route oral; procedure, shortened: as §1
[6] = AUClast in Sprague-Dawley rat serum at 10 mg/kg, po administered as single dose by LC-MS/MS analysis; format: ADME, organism-based; design: dose 10 mg/kg, route oral, time 0 - last; procedure, shortened: as §1
[7] = Oral bioavailability in Sprague-Dawley rat serum at 10 mg/kg administered as single dose by LC-MS/MS analysis; format: ADME, organism-based; procedure, shortened: as §1
[8] = Tmax in Sprague-Dawley rat prostate at 10 mg/kg, po administered as single dose by LC-MS/MS analysis; format: ADME, organism-based, Prostate gland; procedure, shortened: as §1
[9] = AUClast in Sprague-Dawley rat prostate at 10 mg/kg, po administered as single dose by LC-MS/MS analysis; format: ADME, organism-based, Prostate gland; settings: in vivo; procedure, shortened: as §1
[10] = Half life in Sprague-Dawley rat prostate at 10 mg/kg, po administered as single dose by LC-MS/MS analysis; format: ADME, organism-based, Prostate gland; procedure, shortened: as §1
[11] = Cmax in Sprague-Dawley rat hypothalamus at 10 mg/kg, po administered as single dose by LC-MS/MS analysis; format: ADME, organism-based; design: dose 10 mg/kg, route oral; procedure, shortened: as §1
[12] = Tmax in Sprague-Dawley rat hypothalamus at 10 mg/kg, po administered as single dose by LC-MS/MS analysis; format: ADME, organism-based; procedure, shortened: as §1
Hypothalamus = assay: AUClast in Sprague-Dawley rat hypothalamus at 10 mg/kg, po administered as single dose by LC-MS/MS analysis; format: ADME, organism-based; settings: in vivo; procedure, shortened: as §1
[13] = Half life in Sprague-Dawley rat hypothalamus at 10 mg/kg, po administered as single dose by LC-MS/MS analysis; format: ADME, organism-based; procedure, shortened: as §1

- Activity [1]: Active
- clearance [4]: 68.3 mL/min/kg
- Cmax [5]: 329 ng/mL
- AUC(0-t) [6]: 900 ng·h/mL
- bioavailability [7]: 35.4%
- Tmax [8]: 4 h
- AUClast [9]: 10.7 µg·h/g
- half-life [10]: 155 h
- Cmax [11]: 461 ng/g
- Tmax [12]: 1 h
- AUClast (Hypothalamus): 4.2 µg·h/g
- half-life [13]: 129 h
SMILES: c1ccc(N2CCN(CCCN3CCN(c4ccccn4)CC3)CC2)nc1
- EC50 (LNCaP): 15.6 µM
- Activity (Rattus norvegicus [2]): Non-Toxic
- Activity (Rattus norvegicus [3]): Non-Toxic
- Activity (Mus musculus): Non-Toxic

From ChEMBL document CHEMBL4024713, “Novel aryl piperazines for alleviation of 'andropause' associated prostatic disorders and depression” (Eur J Med Chem, 2017)
